The source of these data is ChEMBL document CHEMBL5029189, “Development of a 1,2,4-Triazole-Based Lead Tankyrase Inhibitor: Part II” (J Med Chem, 2021).

A short description of data set [1]: Inhibition of Wnt/beta-catenin signaling pathway in HEK293T cells incubated for 24 hrs by dual-Glo luciferase assay. The note with it: Homo sapiens, HEK-293T. It is filed as cell-based. Summed up: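 Luciferase-based WNT/β-catenin pathway reporter in human HEK293 cells, run as in earlier work with a reference tankyrase inhibitor included. Each concentration tested in triplicate. IC50 derived by curve fitting, with T/F-tests applied to the fit.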

The test system of data set [2] is COLO 320DM. Description: Inhibition of Wnt/beta-catenin signaling pathway in human COLO 320DM cells assessed as reduction in AXIN2 level qRT-PCR analysis. The format is cell-based. The conditions noted are these: dose 0.1-100 nM. For orientation: Quantitative PCR measures a nucleic acid by following its amplification.
Data set [3] has as its system COLO 320DM. Briefly: Inhibition of Wnt/beta-catenin signaling pathway in human COLO 320DM cells assessed as reduction in DKK1 level qRT-PCR analysis. The format is cell-based. The conditions noted are these: dose 0.1-100 nM.
For data set [4], the system named is Salmonella typhimurium. Description: Genotoxicity in Salmonella typhimurium TA100 in presence of rat liver S9 fraction by Ames test. It is filed as toxicity, organism-based. The note with it: salmonella enterica subsp. enterica serovar typhimurium. In general terms: The Ames test detects mutagens through reverse mutation in bacteria.
For data set [5], the system named is COLO 320DM. Briefly: Inhibition of Wnt/beta-catenin signaling pathway in human COLO 320DM cells assessed as reduction in nuclear beta-catenin level at 0.1 to 100 nM by immunoblot analysis. The format is cell-based. The note with it: dose 0.1-100 nM. A general note: Immunoblotting shows a protein as a band on a membrane.
Data set [6] has as its system COLO 320DM. Description: Inhibition of Wnt/beta-catenin signaling pathway in human COLO 320DM cells assessed as reduction in APCDD1 level qRT-PCR analysis. It is filed as cell-based. The conditions noted are these: dose 0.1-100 nM.
Data set [7] concerns the target T1, Nuclear receptor subfamily 1 group I member 2 (Homo sapiens, UniProt O75469).
T1 sequence (O75469 whole entry): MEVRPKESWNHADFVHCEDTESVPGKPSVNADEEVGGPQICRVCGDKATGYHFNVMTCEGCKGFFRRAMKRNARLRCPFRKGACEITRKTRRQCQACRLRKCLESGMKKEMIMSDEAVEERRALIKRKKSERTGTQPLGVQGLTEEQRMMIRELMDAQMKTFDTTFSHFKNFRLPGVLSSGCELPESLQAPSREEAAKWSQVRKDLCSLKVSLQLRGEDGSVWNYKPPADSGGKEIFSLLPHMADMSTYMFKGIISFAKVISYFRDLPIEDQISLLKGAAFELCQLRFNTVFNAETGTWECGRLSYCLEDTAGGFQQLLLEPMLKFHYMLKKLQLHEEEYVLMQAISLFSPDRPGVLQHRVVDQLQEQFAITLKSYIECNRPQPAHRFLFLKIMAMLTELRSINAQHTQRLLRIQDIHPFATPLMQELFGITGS
Briefly: Inhibition of PXR (unknown origin) at 100 uM.

In data set [8] the test system is Salmonella typhimurium. Description: Genotoxicity in Salmonella typhimurium TA98 in presence of rat liver S9 fraction by Ames test. The format is toxicity, organism-based. The note with it: salmonella enterica subsp. enterica serovar typhimurium.
In data set [9] the test system is COLO 320DM. Description: Inhibition of Wnt/beta-catenin signaling pathway in human COLO 320DM cells assessed as effect on TNKS1/2 level by immunoblot analysis. The format is cell-based. The conditions noted are these: dose 0.1-100 nM.
Data set [10] has as its system COLO 320DM. Briefly: Inhibition of Wnt/beta-catenin signaling pathway in human COLO 320DM cells assessed as stabilization of AXIN2 at 0.1 to 100 nM by immunoblot analysis. The conditions noted are these: dose 0.1-100 nM. The format is cell-based.
In data set [11] the test system is COLO 320DM. Description: Inhibition of Wnt/beta-catenin signaling pathway in human COLO 320DM cells assessed as reduction in cytoplasmic beta-catenin level at 0.1 to 100 nM by immunoblot analysis. The format is cell-based. The note with it: dose 0.1-100 nM.
The subject of data set [12] is COLO 320DM. Briefly: Inhibition of Wnt/beta-catenin signaling pathway in human COLO 320DM cells assessed as stabilization of AXIN1 at 0.1 to 100 nM by immunoblot analysis. The format is cell-based. The note with it: dose 0.1-100 nM.
In data set [13] the test system is COLO 320DM. Description: Inhibition of Wnt/beta-catenin signaling pathway in human COLO 320DM cells assessed as reduction in NKD1 level qRT-PCR analysis. The note with it: dose 0.1-100 nM. The format is cell-based.
Data set [14] is described as follows: Metabolic stability in human liver microsomes assessed as intrinsic clearance measured per mg protein incubated up to 60 mins in presence of NADPH by UPLC-MS/MS analysis. The format is ADME, Microsome. The conditions noted are these: read-out: […].
The nature of data set [15]: Metabolic stability in mouse liver microsomes assessed as intrinsic clearance measured per mg protein incubated up to 60 mins in presence of NADPH by UPLC-MS/MS analysis. It is filed as ADME, Microsome. The conditions noted are these: read-out: CLH.
The nature of data set [16]: Apparent permeability across apical to basolateral side in human Caco-2 cells at 10 uM incubated for 120 mins by LC-MS/MS analysis. It is filed as ADME, cell-based.

Molecules are shown by their SMILES. Calls of active or inactive are those of the source. The rule behind the calls is not given here.

One may read the IC50 as the point on the concentration scale where inhibition reaches its midpoint. For `CCOc1ccc(-c2nnc([C@H]3C[C@H](NC(=O)c4ccnc5cccnc45)C3)n2-c2ccccc2F)nc1`, the IC50 in data set [1] worked out at 0.63 nM.

The compound `CCOc1ccc(-c2nnc([C@H]3C[C@H](NC(=O)c4ccnc5cc(F)cnc45)C3)n2-c2ccccc2F)nc1` yielded an IC50 in [1] of 0.17 nM.

Turning to `CCOc1ccc(-c2nnc([C@H]3C[C@H](NC(=O)c4cccc5nccnc45)C3)n2-c2ccccc2F)nc1`, the inhibition entry with COLO 320DM [2], with COLO 320DM [3], with COLO 320DM [6], with COLO 320DM [9] and in the data set with COLO 320DM [13] was “Dose-Dependent Effect” throughout. The Activity result in the data set on Salmonella typhimurium [4] and in the data set with Salmonella typhimurium [8] was “Non-Toxic” throughout. Moreover, the inhibition entry in the data set with COLO 320DM [5], in the data set on COLO 320DM [10], in the data set on COLO 320DM [11] and with COLO 320DM [12] was “Active” throughout. Besides, in [7], the half-maximal inhibitory concentration (IC50) entry was “Not Active”.

Usually Papp A→B stands for the apparent permeability from the apical to the basolateral side of a cell layer. `CCOc1ccc(-c2nnc([C@H]3C[C@H](NC(=O)c4ccccn4)C3)n2-c2ccccc2F)nc1`: the Activity result in the data set on Salmonella typhimurium [4] and with Salmonella typhimurium [8] was “Non-Toxic” each time. In addition, the microsomal CLint in data set [14] was less than 5 µL/min/mg; in data set [15] it was 27 µL/min/mg. In data set [16], the Papp A→B at 2 h, 10 µM came to 39.5 ×10⁻⁶ cm/s.
